Source: PubChem
TAAR1 ag: human TAAR1 agonism; Q96RJ0; CHO RD-HGA16 TAAR1, Fluo-8 calcium fluorescence; vehicle wells 0%, saturating PEA agonist 100%; activation, % at 3 µM; 0.99% of 360,000 active;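 active = activation above the mean activation of all test compounds in the run plus 3 SD, cut at about 38% in these data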
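Benchmarks: low control DMSO, high control PEA (EC100); System: CHO RD-HGA16 cells carrying human TAAR1 plus Gα16; Detection: Fluo-8 fluorescence, 5 s baseline then 140 s kinetic read; Schedule: 17-24 h plating, Fluo-8 75 min 37 °C, 30 min RT; Read-out basis: % activation from peak over basal fluorescence ratio, DMSO-to-PEA scaled.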
m5-HT2A agonist: agonists of mouse serotonin 5-HT2A receptor (HTR2A) | AID 624169 | 0.66% of 360,000 active | CHO-K1 mHTR2A beta-arrestin complementation, luminescence; percent of 30 µM serotonin response | activation, % at 7.6 µM;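 active = activation above a run cutoff, the mean activation of all tested compounds plus 3 SD, cut at about 14% in these data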;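 also: 0% = plate median of compound wells and 100% = 30 µM serotonin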
MC4R barr agon: human MC4R agonism via beta-arrestin. P32245. U2OS MC4R beta-arrestin complementation, luminescence; percent of melanotan II response, DMSO zero. activation, % at 8.9 µM. 0.98% of 360,000 active. AID 540308;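 active = activation above a per-plate cutoff, the mean activation of sample wells on that plate plus 3 SD, cut at about 8% in these data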
Target sequence (P32245 whole entry, looked up): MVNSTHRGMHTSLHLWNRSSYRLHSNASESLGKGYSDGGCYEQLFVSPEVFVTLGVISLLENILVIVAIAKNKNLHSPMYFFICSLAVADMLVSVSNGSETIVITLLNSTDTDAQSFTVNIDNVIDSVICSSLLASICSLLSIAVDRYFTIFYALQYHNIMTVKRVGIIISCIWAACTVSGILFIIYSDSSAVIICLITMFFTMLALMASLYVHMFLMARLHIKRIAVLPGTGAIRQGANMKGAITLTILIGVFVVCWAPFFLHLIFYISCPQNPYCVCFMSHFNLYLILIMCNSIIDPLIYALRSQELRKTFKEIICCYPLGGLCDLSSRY
B2AR ag: human beta-2 adrenergic receptor agonism by FAP; P07550; Am2.2-beta2AR cells, FAP receptor internalization, flow cytometry; response, % (no concentration beside the values); 0.43% of 340,000 active;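 active = response above a set limit, near 3 SD of response in nonfluorescent compounds, cut at about 42% in these data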
MC4R antagonist: human MC4R antagonism in cAMP assay; P32245; MC4R-expressing cells, MTII-stimulated cAMP, LANCE TR-FRET; inhibition, % at 6.5 µM; 0.48% of 360,000 active; AID 540295;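 active = inhibition above its plate's cutoff, the mean of tested wells on that plate plus 3 SD, cut at about 29% in these data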;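 also: 0% = Melanotan II alone and 100% = Melanotan II plus saturating MCL0020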
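System – human MC4R-expressing U2OS cells · Also added – Melanotan II · Dosing – one concentration, 6.5 µM nominal · Timing – 30-min compound, 1-h challenge, 1-h detection, room temperature · Measured by – Eu-cAMP/anti-cAMP TR-FRET, emission 671 nm · Replicates – singlicate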
TAAR1 antag: antagonists of human TAAR1. inhibition, % at 3 µM. CHO RD-HGA16 TAAR1, Fluo-8 calcium fluorescence, antagonist. Q96RJ0. AID 624466. 1.5% of 360,000 active;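 active = inhibition above a per-plate cutoff, the mean inhibition of test compounds on that plate plus 3 SD, cut at about 49% in these data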;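 also: 0% = DMSO plus EC80 beta-PEA response and 100% = DMSO alone without agonist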
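Test system: hTAAR1-expressing CHO RD-HGA16 cells, Gα16-coupled; Probe or stimulus: EC80 β-phenethylamine stimulus; Compound dosing: single nominal final test compound concentration of 3 µM; Timing: 140 s kinetic read after compound, 140 s after agonist; Signal: Fluo-8 calcium-sensitive fluorescence; Measure: % inhibition of agonist calcium response; Controls: DMSO and EC80 PEA controls.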
TAAR1 ag conf: human TAAR1 agonism, confirmed; activation, % at 3 µM; shares compounds with TAAR1 ag; CHO RD-HGA16 TAAR1, Fluo-8 calcium fluorescence; scaled: DMSO 0%, maximal phenethylamine 100%; AID 651783; 82% of 2,400 active;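 active = activation above a cutoff set at the run's mean compound activation plus 3 SD, cut at about 39% in these data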
Ga16 nonsel ag: nonselective agonism, TAAR1 counter-screen. shares compounds with TAAR1 ag. CHO-Ga16 parental, Fluo-8 calcium fluorescence; normalized to maximal ATP response, DMSO zero. activation, % at 3 µM. 50% of 2,400 active;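 active = activation above the run cutoff, the mean activation over all tested wells plus 3 SD, cut at about 12% in these data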;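 also: 0% = DMSO wells and 100% = maximal ATP response on the peak over basal ratio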
TAAR1 desens: counter-screen for human TAAR1 agonists: agonists that desensitize TAAR1 | shares compounds with TAAR1 ag | CHO RD-HGA16 hTAAR1, Fluo-8 calcium, beta-PEA response inhibition | inhibition, % at 3 µM | 46% of 2,400 active | AID 651951;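 active = inhibition above the run cutoff, the mean inhibition of all test compounds plus 3 SD, cut at about 49% in these data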;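 also: beta-PEA stimulus applied at its EC80; loss of beta-PEA calcium signal after compound pretreatment read as receptor desensitization; 0% = DMSO with beta-PEA at EC80 and 100% = DMSO alone without agonist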
Ga16 nonsel ant: counter-screen for TAAR1 agonists: nonselective Ga16 antagonists. CHO-Ga16 ATP-induced calcium, Fluo-8 fluorescence. AID 651952. shares compounds with TAAR1 ag. inhibition, % at 3 µM. 39% of 2,400 active;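 active = inhibition above the plate's mean compound inhibition plus 3 SD, computed per plate, cut at about 22% in these data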;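 also: 0% = EC80 ATP with DMSO and 100% = DMSO wells without ATP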
Numbers without * were called inactive. The list is not random: actives were taken first. Their share in the collection is about 4.3%.

CC1=CC(C)(C)N(C(=O)c2ccccc2)c2ccc(C)cc21 was read as TAAR1 ag 65*, m5-HT2A agonist 0, MC4R barr agon 0, B2AR ag -2, MC4R antagonist 5, TAAR1 antag 52*, TAAR1 ag conf 71*, Ga16 nonsel ag 42*, TAAR1 desens 69* and Ga16 nonsel ant 52*.
For CCOC(=O)c1c(C)[nH]c(C(=O)CN2CCN(CC)CC2)c1C the results were TAAR1 ag 2, m5-HT2A agonist 2, MC4R barr agon 0, B2AR ag 0, MC4R antagonist 3 and TAAR1 antag -15.
`CC(C)(C)NC(=O)C(CCc1ccccc1)n1c(=O)c(-c2cc3ccccc3[nH]2)nc2ccccc21` (configuration not stated) gave TAAR1 ag 0, m5-HT2A agonist -3 and TAAR1 antag -2.
For Cn1c(=O)c2c(nc(N3CCc4ccccc4C3)n2Cc2ccc(Br)cc2)n(C)c1=O the results were TAAR1 ag 55*, m5-HT2A agonist 1, MC4R barr agon 0, B2AR ag -12, MC4R antagonist 2, TAAR1 antag -16, TAAR1 ag conf 61*, Ga16 nonsel ag 7, TAAR1 desens 3 and Ga16 nonsel ant 2.
`CC(=O)Nc1ccc(Cl)c(-c2nc3ncccc3o2)c1` gave TAAR1 ag 0, m5-HT2A agonist -6, MC4R barr agon -2, B2AR ag -10, MC4R antagonist 2 and TAAR1 antag 5.
For Cc1cc(C(=O)CSc2nnnn2C)c(C)n1CCc1ccc(F)cc1 the results were TAAR1 ag 44*, m5-HT2A agonist -3, MC4R barr agon 2, B2AR ag -1, MC4R antagonist 1, TAAR1 antag 11, TAAR1 ag conf 63*, Ga16 nonsel ag 6, TAAR1 desens 14 and Ga16 nonsel ant 10.
Screening O=C(CNCCO)N1CCc2ccccc21 returned TAAR1 ag 4, m5-HT2A agonist 0, MC4R barr agon -1, B2AR ag -3, MC4R antagonist 0 and TAAR1 antag -11.
COc1ccc2[nH]c(=O)c(C(c3nnnn3CC3CCCO3)N3CCc4ccccc4C3)cc2c1 (configuration not stated) was read as TAAR1 ag 61*, m5-HT2A agonist 1, MC4R barr agon -1, B2AR ag 1, MC4R antagonist 2, TAAR1 antag 9, TAAR1 ag conf 55*, Ga16 nonsel ag 6, TAAR1 desens 15 and Ga16 nonsel ant 21.
O=C(CSc1ccc(Cl)cc1)NC(=O)c1ccccc1 was read as TAAR1 ag 11, m5-HT2A agonist -2, MC4R barr agon 0, B2AR ag -2, MC4R antagonist 2 and TAAR1 antag -6.
`Cc1cccnc1NC(=O)CNC(=O)c1sc2ccccc2c1Cl` gave TAAR1 ag 7, m5-HT2A agonist 1, MC4R barr agon -1, B2AR ag -6, MC4R antagonist 4 and TAAR1 antag -5.
Screening CC(C)CC(=O)c1c(O)cc(O)c2c1OC1=C(C(=O)C(C)(C)C(=O)C1(C)C)C2CC(C)C (configuration not stated) returned TAAR1 ag -1 and TAAR1 antag 7.
